Consider two compounds from ChEMBL document CHEMBL3804768, “Structure-Activity Relationship Studies of Mitogen Activated Protein Kinase Interacting Kinase (MNK) 1 and 2 and BCR-ABL1 Inhibitors Targeting Chronic Myeloid Leukemic Cells” (J Med Chem, 2016).

In brackets after ≈: the same amount, converted by molar mass.

The target of data set [1] is MAP kinase-interacting serine/threonine-protein kinase 1 (Homo sapiens, UniProt Q9BUB5). Briefly: Inhibition of N-terminal GST-tagged MNK1 kinase domain (37 to 341 residues) (unknown origin) expressed in Escherichia coli BL21(DE3) cells using JH3 peptide substrate preincubated for 10 mins followed by substrate addition measured after 60 mins by mobility shift assay.

In data set [2] the target is MAP kinase-interacting serine/threonine-protein kinase 2 (Homo sapiens, UniProt Q9HBH9). Briefly: Inhibition of N-terminal GST-tagged MNK2 kinase domain (72 to 385 residues) (unknown origin) expressed in Escherichia coli BL21(DE3) cells using JH3 peptide substrate preincubated for 10 mins followed by substrate addition measured after 60 mins by mobility shift assay.

Data set [3] concerns the target Tyrosine-protein kinase ABL1 (Homo sapiens, UniProt P00519, T315I). The data set is described as follows: Inhibition of full length human recombinant N-terminal His-tagged ABL (2 to 1130 residues) T315I mutant expressed in baculovirus expression system using FL-peptide 2 substrate preincubated for 10 mins followed by substrate addition measured after 60 mins by mobility shift assay. Put shortly: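 Buffer is 100 mM HEPES pH 7.5, 10 mM MgCl2, 0.004% Tween 20, 1 mM DTT, 0.003% Brij L23. Enzyme and compound sit 10 min before ATP/substrate is added. The reaction runs 60 min at room temperature, is stopped with 10 mM EDTA, and is read by mobility shift.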

For data set [4], the system named is K562. The data set is described as follows: Antiproliferative activity against human K562 cells after 48 hrs by Cell-Titer-Glo luminescent cell viability assay. It is filed as functional. To be noted: K562, 48 h. The essentials: (§1)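 Cells seeded at 5000 per well in growth medium, exposed to serial doses from 0.003 μM to 50 μM for 48 h at 37 °C, 5% CO2. Viability was read by CellTiter-Glo luminescence and GI50 taken from the dose-response curve. Dose response was run in triplicate and the curve repeated twice. K562 eIF4E-overexpressing cells were cultured in RPMI with 10% FBS.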

The nature of data set [5]: Antiproliferative activity against human BV173 cells after 48 hrs by Cell-Titer-Glo luminescent cell viability assay. To be noted: BV-173, 48 h. It is filed as functional. The essentials: as §1
Data set [6] is described as follows: Antiproliferative activity against human EM2 cells after 48 hrs by Cell-Titer-Glo luminescent cell viability assay. It is filed as functional. As to conditions: EM-2, 48 h. The essentials:
as §1

A short description of data set [7]: Antiproliferative activity against human KCL22 cells after 48 hrs by Cell-Titer-Glo luminescent cell viability assay. It is filed as functional. As to conditions: KCL-22, 48 h.
Data set [8] has as its target T1, Mast/stem cell growth factor receptor Kit (Homo sapiens, UniProt P10721). Briefly: Inhibition of human recombinant c-KIT expressed in insect cells using Poly(Glu:Tyr) as substrate in presence of [gamma32P]ATP.
For data set [9], the target named is Vascular endothelial growth factor receptor 2 (Homo sapiens, UniProt P35968). Briefly: Inhibition of human recombinant VEGFR2 expressed in sf21 cells using Poly(Glu:Tyr) as substrate in presence of [gamma32P]ATP.
Data set [10] has as its target T2, Proto-oncogene tyrosine-protein kinase receptor Ret (Homo sapiens, UniProt P07949). The data set is described as follows: Inhibition of human recombinant RET expressed in sf21 cells using Poly(Glu:Tyr) as substrate in presence of [gamma32P]ATP.
Data set [11] has as its target T3, Fibroblast growth factor receptor 2 (Homo sapiens, UniProt P21802). The data set is described as follows: Inhibition of human recombinant FGFR2 expressed in sf21 cells using Poly(Glu:Tyr) as substrate in presence of [gamma32P]ATP.
The target of data set [12] is Platelet-derived growth factor receptor alpha (Homo sapiens, UniProt P16234). The data set is described as follows: Inhibition of human recombinant PDGFRalpha expressed in sf21 cells using Poly(Glu:Tyr) as substrate in presence of [gamma32P]ATP.
Data set [13] can be described thus: Thermodynamic solubility in pH 7 pION buffer at 500 uM incubated for 18 hrs by UV-spectrophotometry. It is filed as physicochemical. To be noted: read-out: Therm_solubility.
Data set [14] is described as follows: Permeability of compound by PAMPA. As to conditions: read-out: permeability. It is filed as ADME. For orientation: The PAMPA barrier holds no transporters, so it reflects passive diffusion.
The test system of data set [15] is K562. The data set is described as follows: Antitumor activity against human K562 cells over expressing eIF4E xenografted in po dosed NOD-SCID mouse assessed as tumor growth inhibition administered qd through oral gavage for 14 days. It is filed as functional, organism-based. Put shortly:
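Female SCID mice, 7-10 weeks old, received 1 x 10^7 K562 eIF4E-overexpressing cells subcutaneously. At tumor volumes of 75-245 mm³ (w²×l/2) mice were randomized and gavaged once daily for 14 days at 10 mL/kg.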

Data set [16] concerns Mus musculus. The data set is described as follows: Toxicity in NOD-SCID mouse xenografted with human K562 cells over expressing eIF4E assessed as body weight loss at 100 mg/kg, po qd administered through oral gavage for 14 days. It is filed as organism-based. As to conditions: in vivo, 336 h. A general note: A xenograft is tissue or cells of one species grown in another, often human tumour cells in immunodeficient mice.

The nature of data set [17]: Clearance in CD1 mouse at 10 mg/kg, iv. To be noted: in vivo. It is filed as ADME, organism-based.
Data set [18] can be described thus: Half life in CD1 mouse at 10 mg/kg, iv. It is filed as ADME, organism-based. To be noted: in vivo.
A short description of data set [19]: Cmax in CD1 mouse at 50 mg/kg, po. It is filed as ADME, organism-based. The arrangement: dose 50 mg/kg, route oral. As to conditions: in vivo.
Data set [20] in a line: AUC in CD1 mouse at 50 mg/kg, po. It is filed as ADME, organism-based. To be noted: in vivo.
Data set [21] has as its target T2, Proto-oncogene tyrosine-protein kinase receptor Ret. Briefly: Inhibition of human recombinant RET expressed in sf21 cells at 1 uM using Poly(Glu:Tyr) as substrate in presence of [gamma32P]ATP.
For data set [22], the target named is T1, Mast/stem cell growth factor receptor Kit. The data set is described as follows: Inhibition of human recombinant c-KIT expressed in insect cells at 1 uM using Poly(Glu:Tyr) as substrate in presence of [gamma32P]ATP.
In data set [23] the target is T3, Fibroblast growth factor receptor 2. The data set is described as follows: Inhibition of human recombinant FGFR2 expressed in sf21 cells at 1 uM using Poly(Glu:Tyr) as substrate in presence of [gamma32P]ATP.
The target in data set [24] is Platelet-derived growth factor receptor beta (Homo sapiens, UniProt P09619). The data set is described as follows: Inhibition of human recombinant PDGFRbeta expressed in sf21 cells at 1 uM using Poly(Glu:Tyr) as substrate in presence of [gamma32P]ATP.
Data set [25] has as its system Mus musculus. Briefly: Toxicity in NOD-SCID mouse xenografted with human K562 cells over expressing eIF4E assessed as body weight loss at 100 to 200 mg/kg, po qd administered through oral gavage for 14 days. It is filed as organism-based. As to conditions: in vivo, 336 h.
Data set [26] can be described thus: Clearance in CD1 mouse at 5 mg/kg, iv. As to conditions: in vivo. It is filed as ADME, organism-based.
A short description of data set [27]: Half life in CD1 mouse at 5 mg/kg, iv. As to conditions: in vivo. It is filed as ADME, organism-based.

T1 sequence (P10721 whole entry): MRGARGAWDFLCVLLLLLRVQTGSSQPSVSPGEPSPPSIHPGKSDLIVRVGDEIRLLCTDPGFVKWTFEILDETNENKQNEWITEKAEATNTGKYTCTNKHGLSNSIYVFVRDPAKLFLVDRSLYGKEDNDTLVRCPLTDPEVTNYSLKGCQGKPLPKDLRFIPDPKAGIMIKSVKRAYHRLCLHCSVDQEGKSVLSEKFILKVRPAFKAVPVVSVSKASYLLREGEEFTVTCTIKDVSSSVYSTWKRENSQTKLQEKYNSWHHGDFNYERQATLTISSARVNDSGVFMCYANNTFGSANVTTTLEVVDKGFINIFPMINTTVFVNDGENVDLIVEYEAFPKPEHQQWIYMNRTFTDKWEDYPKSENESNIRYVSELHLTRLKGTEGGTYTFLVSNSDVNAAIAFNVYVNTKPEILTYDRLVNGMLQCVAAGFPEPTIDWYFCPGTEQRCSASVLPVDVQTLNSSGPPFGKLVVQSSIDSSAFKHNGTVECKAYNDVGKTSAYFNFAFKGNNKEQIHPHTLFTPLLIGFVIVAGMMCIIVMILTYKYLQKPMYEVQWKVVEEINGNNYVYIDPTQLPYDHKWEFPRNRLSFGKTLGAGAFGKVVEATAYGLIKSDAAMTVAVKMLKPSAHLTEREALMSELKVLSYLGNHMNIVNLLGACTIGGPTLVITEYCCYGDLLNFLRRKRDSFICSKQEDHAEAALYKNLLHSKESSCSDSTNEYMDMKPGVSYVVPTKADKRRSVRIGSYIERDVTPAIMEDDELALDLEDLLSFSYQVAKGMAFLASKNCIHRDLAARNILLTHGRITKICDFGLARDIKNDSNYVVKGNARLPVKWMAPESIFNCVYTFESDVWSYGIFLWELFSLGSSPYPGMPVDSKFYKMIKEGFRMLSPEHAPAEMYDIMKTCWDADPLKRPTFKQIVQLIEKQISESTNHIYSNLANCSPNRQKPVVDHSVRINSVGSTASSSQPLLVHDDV
T2 sequence (P07949 whole entry): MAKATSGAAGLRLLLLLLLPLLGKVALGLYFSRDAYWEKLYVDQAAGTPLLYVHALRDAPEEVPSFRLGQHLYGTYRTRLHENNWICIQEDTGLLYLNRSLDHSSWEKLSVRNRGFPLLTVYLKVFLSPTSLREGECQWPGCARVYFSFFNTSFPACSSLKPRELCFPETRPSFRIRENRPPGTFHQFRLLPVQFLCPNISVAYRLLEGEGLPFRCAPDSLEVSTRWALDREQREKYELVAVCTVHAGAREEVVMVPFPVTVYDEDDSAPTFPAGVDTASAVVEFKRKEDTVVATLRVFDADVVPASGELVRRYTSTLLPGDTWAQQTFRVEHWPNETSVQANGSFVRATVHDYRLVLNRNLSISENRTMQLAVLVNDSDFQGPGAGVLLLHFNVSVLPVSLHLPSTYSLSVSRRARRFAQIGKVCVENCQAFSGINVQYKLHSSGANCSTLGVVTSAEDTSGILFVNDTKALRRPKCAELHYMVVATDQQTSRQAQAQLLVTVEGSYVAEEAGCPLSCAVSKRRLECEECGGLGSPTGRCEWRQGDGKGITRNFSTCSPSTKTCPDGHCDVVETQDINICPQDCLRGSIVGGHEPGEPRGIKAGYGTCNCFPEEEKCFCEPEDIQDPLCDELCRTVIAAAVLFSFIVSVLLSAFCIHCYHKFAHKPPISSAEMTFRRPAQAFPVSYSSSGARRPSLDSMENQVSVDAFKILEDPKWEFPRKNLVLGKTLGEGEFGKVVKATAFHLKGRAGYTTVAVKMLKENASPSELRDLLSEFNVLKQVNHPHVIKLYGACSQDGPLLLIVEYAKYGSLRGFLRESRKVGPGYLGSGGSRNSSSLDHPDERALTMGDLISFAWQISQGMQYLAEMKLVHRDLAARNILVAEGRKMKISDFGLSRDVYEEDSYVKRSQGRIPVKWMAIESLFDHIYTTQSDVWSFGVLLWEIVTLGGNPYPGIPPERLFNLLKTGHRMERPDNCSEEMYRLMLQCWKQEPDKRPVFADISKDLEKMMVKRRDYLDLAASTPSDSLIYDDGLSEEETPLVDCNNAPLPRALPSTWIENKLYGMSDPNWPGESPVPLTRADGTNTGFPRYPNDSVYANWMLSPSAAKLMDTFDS
Platelet-derived growth factor receptor beta, sequence (P09619 whole entry): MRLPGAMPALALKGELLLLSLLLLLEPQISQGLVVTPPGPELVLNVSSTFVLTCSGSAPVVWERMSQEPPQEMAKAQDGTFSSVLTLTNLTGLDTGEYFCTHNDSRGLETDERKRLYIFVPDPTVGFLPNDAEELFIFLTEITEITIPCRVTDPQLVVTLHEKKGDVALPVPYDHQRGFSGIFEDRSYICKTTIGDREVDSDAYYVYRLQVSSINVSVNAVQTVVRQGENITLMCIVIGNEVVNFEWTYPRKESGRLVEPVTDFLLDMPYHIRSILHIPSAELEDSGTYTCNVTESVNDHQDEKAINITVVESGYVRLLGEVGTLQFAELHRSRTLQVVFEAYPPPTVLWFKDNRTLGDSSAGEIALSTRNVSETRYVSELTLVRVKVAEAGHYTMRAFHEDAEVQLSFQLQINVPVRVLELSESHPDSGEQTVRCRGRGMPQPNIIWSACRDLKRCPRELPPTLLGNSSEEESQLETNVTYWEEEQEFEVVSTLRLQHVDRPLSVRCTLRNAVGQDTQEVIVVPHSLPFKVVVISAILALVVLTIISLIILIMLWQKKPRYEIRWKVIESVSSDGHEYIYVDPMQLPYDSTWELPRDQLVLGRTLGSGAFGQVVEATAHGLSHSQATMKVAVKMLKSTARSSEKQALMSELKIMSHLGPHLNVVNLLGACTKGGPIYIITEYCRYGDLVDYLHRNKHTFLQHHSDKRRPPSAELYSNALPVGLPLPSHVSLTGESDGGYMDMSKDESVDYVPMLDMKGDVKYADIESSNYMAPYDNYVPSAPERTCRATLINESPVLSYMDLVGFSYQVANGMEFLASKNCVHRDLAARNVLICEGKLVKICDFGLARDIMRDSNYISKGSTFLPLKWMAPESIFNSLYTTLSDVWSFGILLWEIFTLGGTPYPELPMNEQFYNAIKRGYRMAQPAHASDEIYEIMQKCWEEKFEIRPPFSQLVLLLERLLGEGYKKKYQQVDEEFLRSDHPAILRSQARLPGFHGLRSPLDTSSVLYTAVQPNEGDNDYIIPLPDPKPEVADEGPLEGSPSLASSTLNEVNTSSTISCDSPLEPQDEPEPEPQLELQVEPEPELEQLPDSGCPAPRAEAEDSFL
MAP kinase-interacting serine/threonine-protein kinase 2, sequence (Q9HBH9 whole entry, the tested form may be a part): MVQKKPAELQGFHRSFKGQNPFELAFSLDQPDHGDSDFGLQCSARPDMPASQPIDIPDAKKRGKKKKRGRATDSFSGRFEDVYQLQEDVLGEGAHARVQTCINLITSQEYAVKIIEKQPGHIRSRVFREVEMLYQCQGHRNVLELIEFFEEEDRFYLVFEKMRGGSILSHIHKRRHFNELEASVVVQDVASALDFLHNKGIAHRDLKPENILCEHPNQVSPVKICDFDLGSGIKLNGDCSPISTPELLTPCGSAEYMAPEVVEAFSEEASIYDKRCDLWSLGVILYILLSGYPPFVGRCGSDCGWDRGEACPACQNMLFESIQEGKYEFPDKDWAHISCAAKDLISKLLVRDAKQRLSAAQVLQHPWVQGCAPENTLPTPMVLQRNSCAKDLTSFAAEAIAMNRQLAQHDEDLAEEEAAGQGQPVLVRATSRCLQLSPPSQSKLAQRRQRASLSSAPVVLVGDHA
Platelet-derived growth factor receptor alpha, sequence (P16234 whole entry): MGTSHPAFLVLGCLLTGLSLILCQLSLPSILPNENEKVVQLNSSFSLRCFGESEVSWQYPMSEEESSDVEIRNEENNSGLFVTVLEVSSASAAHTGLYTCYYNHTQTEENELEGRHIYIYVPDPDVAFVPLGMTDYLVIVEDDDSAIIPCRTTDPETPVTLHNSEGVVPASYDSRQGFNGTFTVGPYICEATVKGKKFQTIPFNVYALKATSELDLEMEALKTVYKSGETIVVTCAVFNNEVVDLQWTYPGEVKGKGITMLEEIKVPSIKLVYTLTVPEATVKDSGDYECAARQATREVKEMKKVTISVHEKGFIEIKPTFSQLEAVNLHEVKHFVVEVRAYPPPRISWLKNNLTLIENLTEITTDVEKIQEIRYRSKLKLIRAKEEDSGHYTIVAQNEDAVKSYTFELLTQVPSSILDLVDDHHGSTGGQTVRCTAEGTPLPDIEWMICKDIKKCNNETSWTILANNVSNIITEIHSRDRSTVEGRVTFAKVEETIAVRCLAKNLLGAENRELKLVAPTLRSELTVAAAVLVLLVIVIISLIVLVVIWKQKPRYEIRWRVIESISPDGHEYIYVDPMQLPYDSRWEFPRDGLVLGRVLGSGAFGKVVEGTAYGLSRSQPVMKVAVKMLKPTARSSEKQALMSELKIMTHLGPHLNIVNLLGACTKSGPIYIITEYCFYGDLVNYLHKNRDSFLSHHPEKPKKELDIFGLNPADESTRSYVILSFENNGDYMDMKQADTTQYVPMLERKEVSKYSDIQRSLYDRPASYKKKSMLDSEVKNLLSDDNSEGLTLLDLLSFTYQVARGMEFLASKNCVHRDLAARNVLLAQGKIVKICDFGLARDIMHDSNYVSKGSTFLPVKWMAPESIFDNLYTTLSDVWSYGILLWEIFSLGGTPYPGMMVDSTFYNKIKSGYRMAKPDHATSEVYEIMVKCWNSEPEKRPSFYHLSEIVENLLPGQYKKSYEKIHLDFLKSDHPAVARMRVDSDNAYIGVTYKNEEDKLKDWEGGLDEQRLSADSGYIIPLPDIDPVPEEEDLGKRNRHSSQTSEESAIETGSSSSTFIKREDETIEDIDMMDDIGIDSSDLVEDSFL

In the case of `CN1CCN(Cc2ccc(NC(=O)CNc3ccc(-c4ccc(NC(=O)C5CC5)nc4)cc3F)cc2C(F)(F)F)CC1`, the IC50 (commonly the concentration that inhibits the measured activity by half) in data set [1] came out at 200 nM; in data set [2], 10 nM; in data set [3], 20 nM; in [8] it was 1510 nM; in data set [9], 21 nM; in [10], 1 nM. Further, the figures for the IC50 in [11] and in data set [12] were 272 nM and 1280 nM, respectively. Further, the GI50 (as a rule, the concentration at which growth is held to half of that of the control) was found to be 12 nM in data set [4], 1 nM in [5], 1 nM in data set [6] and 13 nM in data set [7]. Moreover, the solubility thermodynamic at 18 h, 500 µM in [13] is 3.8 µg/mL (≈ 6.5 µM). Further, in data set [14], the Papp worked out at 30.6 ×10⁻⁶ cm/s. In data set [15], the TGI result was “Dose-dependent effect”. In addition, the Activity result in [16] is listed as “Non-toxic”. Further, the clearance – broadly, a measure of how efficiently the substance is removed, as volume per time – in data set [17] is 50 mL/min/kg. Also, the half-life (as a rule, the time in which the quantity being followed falls by half) in data set [18] is 2.2 h. Besides, in data set [19], the peak level (Cmax) was 1210 ng/mL. Further, in data set [20], the AUC – broadly, concentration integrated over time – is 5130 ng·h/mL. Also, the inhibition in data set [21], in [22], in data set [23] and in [24] was greater than 99% in each case.

With `CCN1CCN(Cc2ccc(NC(=O)CNc3ccc(-c4ccc(NC(=O)C5CC5)nc4)cc3)cc2C(F)(F)F)CC1`, the IC50 in [1] was determined as 2520 nM; in data set [2] it was 16 nM; in data set [3] it was 50 nM; in [8], 888 nM; in data set [9], 24 nM; in data set [10], 7 nM. The IC50 was found to be 930 nM in [11] and 672 nM in [12]. Further, the GI50 was 58 nM in data set [4], 30 nM in data set [5], 15 nM in [6] and 50 nM in data set [7]. For the same compound, the solubility thermodynamic at 18 h, 500 µM in [13] was 0.1 µg/mL (≈ 0.172 µM). Besides, the Papp in [14] worked out at 34.5 ×10⁻⁶ cm/s. The TGI result in [15] was “Dose-dependent effect”. Also, the Activity result in [25] is “Non-toxic”. Moreover, the clearance in data set [26] is 45 mL/min/kg. The half-life in [27] was 2.14 h. Besides, the Cmax (as a rule, the peak of the concentration-time curve) in data set [19] was determined as 2490 ng/mL. Also, in data set [20], the AUC came to 14300 ng·h/mL. Besides, the inhibition in [21], in data set [22], in data set [23] and in data set [24] was greater than 99% each time.
